According to article PMC5091660 (Journal of medicinal chemistry, 2016):
“Also recorded” adds a separate entry of the source.

Assays:
S1P1 [1] = molecular target: T1, S1P1 (Homo sapiens, UniProt P21453); experiment: competitive [^32P]S1P binding assay, S1P1; conditions: for IC50: S1P1 IC50, competition with [^32P]S1P, cell membranes expressing recombinant human S1P1; for decrease in S1P1 binding affinity relative to 28c: head group change of 28c
S1P1 [2] = molecular target: T1, S1P1; experiment: in vitro functional assay; type: cell-based
How it was run: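 S1P1-TANGO-U2OS cells at 312,500 cells/mL in unsupplemented Freestyle Expression Medium were grown 48 h at 37 °C, 5% CO2. Test compound in DMSO was added (controls 0.5% DMSO final), then incubated 5 h at 37 °C. LiveBLAzer FRET substrate mix with 10 mM probenecid was added for 2 h at r.t. in the dark. Read-out: excitation 405 nm, emission 460 and 535 nm.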

recombinant human S1P2 = recombinant human S1P2 (Homo sapiens, UniProt O95136); experiment: competitive [^32P]S1P binding assay, S1P2
recombinant human S1P3 = recombinant human S1P3 (Homo sapiens, UniProt Q99500); experiment: competitive [^32P]S1P binding assay, S1P3
[3] = test system: liver of LPS-treated mice; experiment: [^15O]water microPET study of liver blood flow in LPS-treated and sham mice; type: in vivo, C57BL/6 mice; conditions: 10 min scan after bolus injection via tail vein
How it was run: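 Adult male C57BL/6 mice (18–23 g) were pretreated ~24 h earlier with saline or LPS and kept under 2–3% isoflurane via nose cone on an Inveon PET/CT. After a transmission scan and CT, they received a bolus of [15O]water (30–55 MBq) by tail vein, followed by a 10 min dynamic scan, ~30 min before the 18F scan. Liver activity was expressed as SUV.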

[4] = test system: liver of LPS-treated mice; experiment: acute biodistribution in LPS-treated and sham mice; type: in vivo, C57BL/6 mice; conditions: n = 4 per group
How it was run: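 About 24 h after sham or LPS treatment, mice received the 18F-labelled test compound (~20 μCi, 0.74 MBq, in 10% ethanol/saline) by tail vein. A separate set received [99mTc]mebrofenin (~4 μCi, 148 KBq) under 2–3% isoflurane/oxygen. Mice were euthanized at 30 or 60 min (n = 4 per group per tracer). Tissues were weighed and gamma-counted against a dilution of the injectate.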

T1 sequence (P21453 whole entry): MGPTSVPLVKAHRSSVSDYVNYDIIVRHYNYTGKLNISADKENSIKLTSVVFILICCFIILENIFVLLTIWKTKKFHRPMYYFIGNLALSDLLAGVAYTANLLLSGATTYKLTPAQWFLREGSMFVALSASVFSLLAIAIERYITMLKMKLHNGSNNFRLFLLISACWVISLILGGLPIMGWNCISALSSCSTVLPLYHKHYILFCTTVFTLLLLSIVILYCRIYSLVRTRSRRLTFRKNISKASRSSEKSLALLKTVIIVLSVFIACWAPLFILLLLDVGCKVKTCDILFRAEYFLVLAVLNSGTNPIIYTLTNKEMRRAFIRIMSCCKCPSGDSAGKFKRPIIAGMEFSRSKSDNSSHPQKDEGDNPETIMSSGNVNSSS
Sequence of recombinant human S1P3 (Q99500 whole entry): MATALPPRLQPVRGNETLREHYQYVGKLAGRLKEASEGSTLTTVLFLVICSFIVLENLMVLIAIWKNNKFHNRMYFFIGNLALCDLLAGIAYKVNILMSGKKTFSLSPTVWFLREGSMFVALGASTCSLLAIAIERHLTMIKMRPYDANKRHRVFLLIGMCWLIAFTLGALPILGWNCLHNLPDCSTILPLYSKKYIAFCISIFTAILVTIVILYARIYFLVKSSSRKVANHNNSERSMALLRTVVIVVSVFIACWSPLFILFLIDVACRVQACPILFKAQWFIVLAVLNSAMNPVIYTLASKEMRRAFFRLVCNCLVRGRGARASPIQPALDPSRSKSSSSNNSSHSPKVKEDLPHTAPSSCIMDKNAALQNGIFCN
Sequence of recombinant human S1P2 (O95136 whole entry): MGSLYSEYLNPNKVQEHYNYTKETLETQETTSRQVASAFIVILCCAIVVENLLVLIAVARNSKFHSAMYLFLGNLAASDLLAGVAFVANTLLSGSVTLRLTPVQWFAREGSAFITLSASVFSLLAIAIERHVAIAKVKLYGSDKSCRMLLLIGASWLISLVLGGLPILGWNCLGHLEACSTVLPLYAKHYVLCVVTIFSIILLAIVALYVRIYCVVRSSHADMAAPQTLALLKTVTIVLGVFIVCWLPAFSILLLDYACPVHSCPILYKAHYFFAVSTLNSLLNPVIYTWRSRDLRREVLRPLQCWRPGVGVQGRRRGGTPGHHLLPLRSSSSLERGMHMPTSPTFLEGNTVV

O=C(O)C1CN(Cc2ccc3oc(-c4ccc(OCCF)c(C(F)(F)F)c4)nc3c2)C1 [Compound 15b, 1-((2-(4-(2-Fluoroethoxy)-3-(trifluoromethyl)phenyl)benzo[d]-oxazol-5-yl)methyl)azetidine-3-carboxylic Acid]
IC50 (S1P1 [1]): 76.4 ± 21.6 nM

O=C(O)c1ccc(-c2ccc3oc(-c4ccc(-c5ccc(F)nc5)c(C(F)(F)F)c4)nc3c2)s1 [Compound 16, 5-(2-(4-(6-Fluoropyridin-3-yl)-3-(trifluoromethyl)phenyl)benzo-[d]oxazol-5-yl)thiophene-2-carboxylic Acid]
EC50 (S1P1 [2]): 2.99 nM
IC50 (S1P1 [1]): 334 ± 59 nM

O=C(O)C1CCN(c2ccc3oc(-c4ccc(-c5ccc(F)cc5)c(C(F)(F)F)c4)nc3c2)CC1 [Compound 18a, 1-(2-(4′-Fluoro-2-(trifluoromethyl)-[1,1′-biphenyl]-4-yl)benzo[d]-oxazol-5-yl)piperidine-4-carboxylic Acid]
EC50 (S1P1 [2]): 0.76 nM

O=C(O)C1CCN(c2ccc3oc(-c4ccc(-c5ccccc5OCCF)c(C(F)(F)F)c4)nc3c2)CC1 [Compound 18b, 1-(2-(2′-(2-Fluoroethoxy)-2-(trifluoromethyl)-[1,1′-biphenyl]-4-yl)benzo[d]oxazol-5-yl)piperidine-4-carboxylic Acid]
EC50 (S1P1 [2]): 3.04 nM

O=C(O)C1CCN(c2ccc3oc(-c4ccc(-c5ccc(OCCF)cc5)c(C(F)(F)F)c4)nc3c2)CC1 [Compound 18c, 1-(2-(4′-(2-Fluoroethoxy)-2-(trifluoromethyl)-[1,1′-biphenyl]-4-yl)benzo[d]oxazol-5-yl)piperidine-4-carboxylic Acid]
EC50 (S1P1 [2]): 11.1 nM

O=C(O)C1CCN(c2ccc3oc(-c4ccc(-c5ccc(C(F)(F)F)cc5)c(C(F)(F)F)c4)nc3c2)CC1 [Compound 18d, 1-(2-(2,4′-Bis(trifluoromethyl)-[1,1′-biphenyl]-4-yl)benzo[d]-oxazol-5-yl)piperidine-4-carboxylic Acid]
EC50 (S1P1 [2]): 4.47 nM
IC50 (S1P1 [1]): 498 ± 335 nM

COc1cccc(-c2ccc(-c3nc4cc(N5CCC(C(=O)O)CC5)ccc4o3)cc2C(F)(F)F)c1 [Compound 18e, 1-(2-(3′-Methoxy-2-(trifluoromethyl)-[1,1′-biphenyl]-4-yl)benzo-[d]oxazol-5-yl)piperidine-4-carboxylic Acid]
EC50 (S1P1 [2]): 4.9 nM

CCOc1ccc(-c2nc(-c3ccc(CN4CC(C(=O)O)C4)cc3)no2)cc1 [Compound 28a, 1-(4-(5-(4-Ethoxyphenyl)-1,2,4-oxadiazol-3-yl)benzyl)azetidine-3-carboxylic Acid]
IC50 (recombinant human S1P2): > 1000 nM

O=C(O)C1CN(Cc2ccc(-c3noc(-c4ccc(OCCF)cc4)n3)cc2)C1 [Compound 28b, 1-(4-(5-(4-(2-Fluoroethoxy)phenyl)-1,2,4-oxadiazol-3-yl)benzyl)-azetidine-3-carboxylic Acid]
IC50 (recombinant human S1P3): > 1000 nM
IC50 (recombinant human S1P2): > 1000 nM

O=C(O)C1CN(Cc2ccc(-c3noc(-c4ccc(OCCF)c(C(F)(F)F)c4)n3)cc2)C1 [Compound 28c, 1-(4-(5-(4-(2-Fluoroethoxy)-3-(trifluoromethyl)phenyl)-1,2,4-oxadiazol-3-yl)benzyl)azetidine-3-carboxylic Acid]
IC50 (recombinant human S1P3): > 1000 nM
IC50 (recombinant human S1P2): > 1000 nM

O=C(O)C1CCN(Cc2ccc(-c3noc(-c4ccc(OCCF)c(C(F)(F)F)c4)n3)cc2)CC1 [Compound 28d, 1-(4-(5-(4-(2-Fluoroethoxy)-3-(trifluoromethyl)phenyl)-1,2,4-oxadiazol-3-yl)benzyl)piperidine-4-carboxylic Acid]
decrease in S1P1 binding affinity relative to 28c (S1P1 [1]): 20 fold
IC50 (recombinant human S1P3): > 1000 nM
IC50 (recombinant human S1P2): > 1000 nM

FCCOc1ccc(-c2nc(-c3ccc(CNCc4nnn[nH]4)cc3)no2)cc1C(F)(F)F [Compound 28e, N-((1H-Tetrazol-5-yl)methyl)-1-(4-(5-(4-(2-fluoroethoxy)-3-(trifluoromethyl)phenyl)-1,2,4-oxadiazol-3-yl)phenyl)methanamine]
decrease in S1P1 binding affinity relative to 28c (S1P1 [1]): over 100 fold

COc1ccc(-c2nc(-c3ccc(CN4CC(C(=O)O)C4)cc3)no2)cc1C(F)(F)F [Compound 28f, 1-(4-(5-(4-Methoxy-3-(trifluoromethyl)phenyl)-1,2,4-oxadiazol-3-yl)benzyl)azetidine-3-carboxylic Acid]
IC50 (S1P1 [1]): > 100 nM

[15OH2] [[^15O]water]
liver uptake (TAC) in LPS-treated mice compared to sham mice [3]: no difference; also recorded: no significant change

[^99mTc]-N-(3-bromo-2,4,6-trimethyacetanilide) iminodiacetic acid [[^99mTc]mebrofenin]
liver uptake in LPS-treated mice compared with sham mice ([4]; 30 min postinjection): increased
liver uptake in LPS-treated mice compared with sham mice ([4]; 60 min postinjection): absence of a significant difference; also recorded: no significant difference
